Measurements published in ChEMBL document CHEMBL2384936, “Synthesis and evaluation of antimicrobial activity of hydrazones derived from 3-oxido-1H-imidazole-4-carbohydrazides” (Eur J Med Chem, 2013).
In brackets after ≈: the same amount, converted by molar mass. Activity calls are given as the source filed them. The calls are words filed in the database; no cut-off is given here.

Tests used:
Candida albicans = assay: Antifungal activity against Candida albicans ATCC 10231 assessed as growth inhibition at 1 to 600 ug/mL after 18 hrs by broth microdilution method; type: functional, organism-based
Pseudomonas aeruginosa = assay: Antibacterial activity against Pseudomonas aeruginosa NCTC 6249 assessed as growth inhibition at 1 to 600 ug/mL after 18 hrs by broth microdilution method; type: functional, organism-based
[1] = system: Staphylococcus epidermidis; assay: Antibacterial activity against Staphylococcus epidermidis ATCC 12228 assessed as growth inhibition at 1 to 600 ug/mL after 18 hrs by broth microdilution method; type: functional, organism-based
Enterococcus faecalis = assay: Antibacterial activity against Enterococcus faecalis ATCC 29212 assessed as growth inhibition at 1 to 600 ug/mL after 18 hrs by broth microdilution method; type: functional, organism-based
Proteus mirabilis = assay: Antibacterial activity against Proteus mirabilis ATCC 29906 assessed as growth inhibition at 1 to 600 ug/mL after 18 hrs by broth microdilution method; type: functional
Escherichia coli [2] = assay: Antibacterial activity against Escherichia coli NCTC 8192 assessed as growth inhibition at 1 to 600 ug/mL after 18 hrs by broth microdilution method; type: functional, organism-based
Staphylococcus aureus [3] = assay: Antibacterial activity against Staphylococcus aureus ATCC 6538 assessed as growth inhibition at 1 to 600 ug/mL after 18 hrs by broth microdilution method; type: functional, organism-based
Method in brief: (§1)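 Frozen stocks (-80 °C, tryptic soy broth with 15% glycerol); S. aureus subcultured on blood agar and identified by catalase, coagulase and clumping factor. Inoculum at 0.5 McFarland. DMSO-dissolved compounds 1–600 µg/mL in Mueller–Hinton broth, 37 °C 18 h, OD600 read with and without compound. MIC = lowest concentration preventing growth; triplicates, per CLSI.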

Proteus vulgaris = assay: Antibacterial activity against Proteus vulgaris ATCC 49990 assessed as growth inhibition at 1 to 600 ug/mL after 18 hrs by broth microdilution method; type: functional, organism-based
Staphylococcus aureus [4] = assay: Antibacterial activity against Staphylococcus aureus ATCC 29213 assessed as growth inhibition at 1 to 600 ug/mL after 18 hrs by broth microdilution method; type: functional, organism-based; method in brief: as §1
[5] = system: Staphylococcus epidermidis; assay: Bactericidal activity against Staphylococcus epidermidis ATCC 12228 after 18 hrs by broth microdilution method; type: functional; conditions: ATCC 12228, 18 h
Method in brief: (§2)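 Broth microdilution, then contents of wells without visible growth plated onto Mueller–Hinton agar and incubated 35 °C for 18 h. Triplicates, per CLSI.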

Staphylococcus aureus [6] = assay: Bactericidal activity against Staphylococcus aureus ATCC 29213 after 18 hrs by broth microdilution method; type: functional; conditions: ATCC 29213, 18 h; method in brief: as §2
Staphylococcus aureus [7] = assay: Bactericidal activity against Staphylococcus aureus ATCC 6538 after 18 hrs by broth microdilution method; type: functional; conditions: ATCC 6538, 18 h; method in brief: as §2
Escherichia coli [8] = assay: Bactericidal activity against Escherichia coli NCTC 8192 after 18 hrs by broth microdilution method; type: functional; conditions: NCTC 8192, 18 h; method in brief: as §2
[9] = system: Staphylococcus epidermidis; assay: Antibacterial activity against Staphylococcus epidermidis ATCC 12228 assessed as growth inhibition after 18 hrs by broth microdilution method; type: functional; conditions: ATCC 12228, 18 h
Method in brief: (§3)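 Frozen stocks (-80 °C, tryptic soy broth with 15% glycerol); S. aureus subcultured on blood agar and identified by catalase, coagulase and clumping factor. Inoculum at 0.5 McFarland. MIC = lowest concentration preventing growth; triplicates, per CLSI.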

Staphylococcus aureus [10] = assay: Antibacterial activity against Staphylococcus aureus ATCC 29213 assessed as growth inhibition after 18 hrs by broth microdilution method; type: functional; conditions: ATCC 29213, 18 h
Method in brief: (§4)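 Broth microdilution in Mueller–Hinton broth with 1–600 µg/mL compound added from DMSO stocks. Inoculum adjusted to 0.5 McFarland. Strains stored at -80 °C and subcultured on blood agar before use. Incubation 37 °C for 18 h with OD600 read. MIC taken as the lowest concentration preventing growth, run in triplicate following CLSI. Vancomycin and oxacillin served as controls.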

Staphylococcus aureus [11] = assay: Antibacterial activity against Staphylococcus aureus ATCC 6538 assessed as growth inhibition after 18 hrs by broth microdilution method; type: functional; conditions: ATCC 6538, 18 h; method in brief: as §4
Escherichia coli [12] = assay: Antibacterial activity against Escherichia coli NCTC 8192 assessed as growth inhibition after 18 hrs by broth microdilution method; type: functional; conditions: NCTC 8192, 18 h; method in brief: as §3

Structure (SMILES) | Activity (Candida albicans) | Activity (Pseudomonas aeruginosa) | Activity [1] | Activity (Enterococcus faecalis) | Activity (Proteus mirabilis) | Activity (Escherichia coli [2]) | Activity (Staphylococcus aureus [3]) | Activity (Proteus vulgaris) | Activity (Staphylococcus aureus [4]) | MBC [5] [µg/mL] | MBC (Staphylococcus aureus [6]) [µg/mL] | MBC (Staphylococcus aureus [7]) [µg/mL] | MBC (Escherichia coli [8]) [µg/mL] | MIC [9] [µg/mL] | MIC (Staphylococcus aureus [10]) [µg/mL] | MIC (Staphylococcus aureus [11]) [µg/mL] | MIC (Escherichia coli [12]) [µg/mL]
COc1ccc(/C=N/NC(=O)c2c(C)n(Cc3ccccc3)c[n+]2[O-])cc1 | inactive | inactive | inactive | inactive | inactive | inactive | inactive | inactive | inactive | – | – | – | – | – | – | – | –
C/C(=N\NC(=O)c1c(C)n(Cc2ccccc2)c[n+]1[O-])c1ccccc1 | inactive | inactive | inactive | inactive | inactive | inactive | inactive | inactive | inactive | – | – | – | – | – | – | – | –
Cc1c(C(=O)N/N=C/c2ccccc2O)[n+]([O-])cn1Cc1ccccc1 | inactive | inactive | inactive | inactive | inactive | inactive | inactive | inactive | inactive | – | – | – | – | – | – | – | –
Cc1c(C(=O)NN=C2CCCCC2)[n+]([O-])cn1Cc1ccccc1 | inactive | inactive | inactive | inactive | inactive | inactive | inactive | inactive | inactive | – | – | – | – | – | – | – | –
Cc1c(C(=O)N/N=C/c2ccccc2)[n+]([O-])cn1Cc1ccccc1 | inactive | inactive | inactive | inactive | inactive | inactive | inactive | inactive | inactive | – | – | – | – | – | – | – | –
O=C(N[C@H](CO)[C@H](O)c1ccc([N+](=O)[O-])cc1)C(Cl)Cl [CHLORAMPHENICOL] | – | – | – | – | – | – | – | – | – | 2 (≈ 6.19 µM) | 4 (≈ 12.4 µM) | 4 (≈ 12.4 µM) | 0.5 (≈ 1.55 µM) | 0.5 (≈ 1.55 µM) | 1 (≈ 3.09 µM) | 1 (≈ 3.09 µM) | 0.25 (≈ 0.774 µM)
